Values after ≈ are worked out from the molar mass of the structure shown.
Tests used:
Leishmania infantum = experiment: WHO-TDR: Leishmaniasis; assay type: functional, organism-based, Mus musculus; details: Macrophage
Summary of the method: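 A diverse library of 10,000 compounds from Life Chemicals, filtered for drug-likeness and reactive groups, was screened against whole organisms. The targets were intracellular amastigotes of Leishmania infantum MHOM/MA(BE)/67 growing in murine peritoneal macrophages. Previously published standard procedures were followed, with a reference drug as positive control. Antiparasitic potency is given as IC50.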

[1] = system: Trypanosoma brucei brucei; experiment: WHO-TDR: Human African Trypanosomiasis (HAT); assay type: functional, organism-based; details: Squib-427
Summary of the method: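 A diverse library of 10,000 compounds from Life Chemicals, filtered for drug-likeness and reactive groups, was screened against bloodstream forms of Trypanosoma brucei Squib 427 strain in a whole-organism assay. Previously published standard procedures were followed, with reference drugs serving as positive controls. Antiparasitic potency is given as IC50.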

Onchocerca ochengi [2] = experiment: (§1) WHO-TDR: Onchocerciasis; assay type: functional; design: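 at 12.5 µM on microfilariae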
Summary of the method: (§2)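 Onchocerca ochengi or Onchocerca lienalis, animal pathogens used as surrogates for the human parasite, were screened as whole microfilariae against a 10,000-compound diverse library from Life Chemicals. The reported measures of activity are percent inhibition and IC50.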

Schistosoma mansoni = experiment: WHO-TDR: Schistosomiasis; assay type: functional; design: concentration or dose not given beside the values
Summary of the method: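 Larval and/or adult Schistosoma mansoni (Puerto Rican strain) were tested whole against 10,000 diverse compounds from Life Chemicals. The procedure was a previously published standard one, using a reference drug as positive control. Results are expressed as percent inhibition and IC50.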

Plasmodium falciparum K1 = experiment: WHO-TDR: Malaria; assay type: functional, organism-based, Homo sapiens; details: Erythrocyte
Summary of the method: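 A diverse library of 10,000 compounds from Life Chemicals, filtered for drug-likeness and reactive groups, was screened against the intra-erythrocytic Plasmodium falciparum K1 strain in human red blood cells. Previously published standard procedures were followed, with a reference drug as positive control. Antiplasmodial potency is given as IC50.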

Trypanosoma cruzi = experiment: WHO-TDR: Chagas disease; assay type: functional, organism-based, Homo sapiens; details: MRC5
Summary of the method: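 Whole-organism screen of a 10,000-compound diverse library from Life Chemicals, filtered for drug-likeness and reactive groups, against intracellular amastigotes of Trypanosoma cruzi Tulahuen CL2 beta-galactosidase strain grown in MRC-5SV2 human lung fibroblast host cells. The assay followed previously published standard procedures, with a reference drug as positive control. Antiparasitic potency is reported as IC50.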

[3] = WHO-TDR: Cytotoxicity; assay type: toxicity, cell-based; details: human, MRC5 cells
Onchocerca ochengi [4] = experiment: as §1; assay type: functional; design: concentration or dose not given beside the values; summary of the method: as §2; remark: listed apart in the source

IC50 (Leishmania infantum) [µg/mL]	IC50 [1] [µg/mL]	IC50 (Plasmodium falciparum K1) [µg/mL]	SMILES	% Inhibition (Onchocerca ochengi [2]) [%]	% Inhibition (Schistosoma mansoni) [%]	IC50 (Trypanosoma cruzi) [µg/mL]	IC50 [3] [µg/mL]	% Inhibition (Onchocerca ochengi [4]) [%]
3.94 (≈ 9.71 µM)	0.39 (≈ 0.96 µM)	0.703 (≈ 1.73 µM)	CCCc1cc(=O)[nH]c(-n2nc(C)cc2NC(=O)c2ccc(Br)o2)n1	0	75	< 0.122	0.441 (≈ 1.08 µM)	50
4.36 (≈ 9.71 µM)	3.99 (≈ 8.9 µM)	> 13.5	CCCc1cc(=O)[nH]c(-n2nc(C)cc2NC(=O)C2CC(=O)N(c3ccc(C)c(C)c3)C2)n1 (stereo not given)	0	0	1.28 (≈ 2.86 µM)	4.51 (≈ 10 µM)	50
> 11.6	0.377 (≈ 0.971 µM)	2.07 (≈ 5.33 µM)	Cc1cc(NC(=O)COc2ccc(Cl)cc2)n(-c2nc(C)c(C)c(=O)[nH]2)n1	0	0	0.359 (≈ 0.926 µM)	0.338 (≈ 0.872 µM)	50
6.21 (≈ 15.5 µM)	0.388 (≈ 0.97 µM)	> 12	COc1ccc(Cl)cc1C(=O)Nc1cc(C)nn1-c1nc2c(c(=O)[nH]1)CCC2	0	50	0.361 (≈ 0.902 µM)	0.685 (≈ 1.71 µM)	0
> 13.1	0.42 (≈ 0.959 µM)	0.644 (≈ 1.47 µM)	Cc1cc(NC(=O)C2(c3ccc(Cl)cc3)CCCC2)n(-c2nc3c(c(=O)[nH]2)CCC3)n1	0	56.7	0.37 (≈ 0.844 µM)	0.338 (≈ 0.772 µM)	0
5.3 (≈ 15.5 µM)	3.2 (≈ 9.37 µM)	10.2 (≈ 30 µM)	Cc1cc(NC(=O)c2cccs2)n(-c2nc3c(c(=O)[nH]2)CCC3)n1	0	0	0.56 (≈ 1.64 µM)	2.03 (≈ 5.94 µM)	0
> 10.2	> 10.2	5.12 (≈ 15 µM)	O=C(c1ccco1)N1CCN(c2ccc(-c3cccs3)nn2)CC1	0	0	> 10.2	> 10.2	100
3.69 (≈ 8.11 µM)	0.237 (≈ 0.521 µM)	> 13.6	CCOc1cccc2cc(-c3csc(NC(=O)c4sc5ccccc5c4Cl)n3)oc12	0	0	11.8 (≈ 25.9 µM)	0.237 (≈ 0.521 µM)	0
> 13	4.33 (≈ 9.95 µM)	> 13	O=C(Nc1nc(-c2ccncc2)cs1)C1CCCN(S(=O)(=O)c2cccs2)C1 (stereo not given)	0	0	0.534 (≈ 1.23 µM)	9.25 (≈ 21.3 µM)	50
4.55 (≈ 9.71 µM)	4.5 (≈ 9.6 µM)	6.68 (≈ 14.2 µM)	O=C(Nc1nc(-c2ccncc2)cs1)C1CCCN(S(=O)(=O)c2ccc(Cl)s2)C1 (stereo not given)	0	0	0.243 (≈ 0.518 µM)	> 14.1	50
6.18 (≈ 15.5 µM)	> 11.9	> 11.9	Cc1nnc(NC(=O)COc2cccc3ccc(N4CCCC(C)C4)nc23)s1 (stereo not given)	0	0	0.407 (≈ 1.02 µM)	> 11.9	50
> 13.1	4.24 (≈ 9.71 µM)	> 13.1	O=C(CC1CCCCN1S(=O)(=O)c1ccc(Cl)cc1)Nc1ccc2c(c1)OCO2 (stereo not given)	0	0	0.789 (≈ 1.81 µM)	> 13.1	0
> 12.2	5.79 (≈ 14.2 µM)	> 12.2	Cc1ccc(S(=O)(=O)N2CCCCC2CC(=O)Nc2ccc(Cl)cc2)cc1 (stereo not given)	0	0	0.421 (≈ 1.03 µM)	> 12.2	0
> 13.8	6.11 (≈ 13.3 µM)	> 13.8	Cc1ccc(S(=O)(=O)N2CCCCC2CC(=O)Nc2ccc(F)c(C(F)(F)F)c2)cc1 (stereo not given)	0	0	0.889 (≈ 1.94 µM)	> 13.8	0
6.6 (≈ 15.5 µM)	4.23 (≈ 9.95 µM)	> 12.7	O=C(CC1CCCCN1S(=O)(=O)c1ccc(Cl)cc1)NCCC1=CCCCC1 (stereo not given)	0	0	0.517 (≈ 1.22 µM)	12.7 (≈ 30 µM)	0
> 13.8	4.53 (≈ 9.83 µM)	> 13.8	CCOC(=O)c1ccc(NC(=O)CC2CCCCN2S(=O)(=O)c2ccc(OC)cc2)cc1 (stereo not given)	0	0	0.449 (≈ 0.975 µM)	2.03 (≈ 4.4 µM)	0
> 10.1	> 10.1	0.441 (≈ 1.31 µM)	Cc1ccc2c(c1)NC(=O)c1cc(NC(=O)C3CCCC3)ccc1O2	0	0	> 10.1	> 10.1	0
0.638 (≈ 1.55 µM)	> 12.3	> 12.3	COc1ccc2oc(-c3csc(NC(=O)c4cccc(OC)c4OC)n3)cc2c1	0	0	> 12.3	> 12.3	0
3.38 (≈ 7.54 µM)	0.43 (≈ 0.959 µM)	5.1 (≈ 11.4 µM)	CN1CCc2cc(C(CNC(=O)COc3ccc(Cl)cc3Cl)N3CCCC3)ccc21 (stereo not given)	0	0	4.36 (≈ 9.73 µM)	11.6 (≈ 25.9 µM)	50
4.03 (≈ 9.71 µM)	> 12.4	1.47 (≈ 3.54 µM)	CN1CCN(C(CNC(=O)c2ccc(F)c(F)c2)c2ccc3c(c2)CCN3C)CC1 (stereo not given)	0	0	> 12.4	3.34 (≈ 8.05 µM)	100
1.9 (≈ 4.46 µM)	4.14 (≈ 9.71 µM)	3.56 (≈ 8.35 µM)	CN1CCN(C(CNC(=O)COc2ccccc2F)c2ccc3c(c2)CCN3C)CC1 (stereo not given)	0	0	> 12.8	> 12.8	0
4.16 (≈ 9.71 µM)	0.411 (≈ 0.96 µM)	> 12.8	CN1CCCc2cc(C(CNC(=O)COc3ccc(Cl)cc3)N3CCCC3)ccc21 (stereo not given)	0	25	4.46 (≈ 10.4 µM)	> 12.8	0
> 12.7	> 12.7	> 12.7	CN1CCCc2cc(C(CNC(=O)c3ccc4c(c3)OCO4)N3CCOCC3)ccc21 (stereo not given)	0	0	4.94 (≈ 11.7 µM)	11.2 (≈ 26.3 µM)	100
> 11.5	3.68 (≈ 9.6 µM)	> 11.5	CN1CCCc2cc(C(CNC(=O)c3cccs3)N3CCCCC3)ccc21 (stereo not given)	0	0	10.4 (≈ 27.2 µM)	> 11.5	100
4.09 (≈ 9.71 µM)	4.04 (≈ 9.6 µM)	> 12.6	C=CCN1C(=O)C(C)(C)COc2cc(NS(=O)(=O)c3ccccc3Cl)ccc21	0	0	4.05 (≈ 9.61 µM)	> 12.6	100
> 11.8	3.72 (≈ 9.49 µM)	> 11.8	C=CCN1C(=O)C(C)(C)COc2cc(NS(=O)(=O)C3CCCCC3)ccc21	60	0	8.42 (≈ 21.4 µM)	> 11.8	100
> 13.3	4.27 (≈ 9.6 µM)	> 13.3	CCCN1C(=O)C(C)(C)COc2cc(NS(=O)(=O)c3c(C)c(C)cc(C)c3C)ccc21	0	0	3.55 (≈ 7.99 µM)	> 13.3	100
> 12.5	4.62 (≈ 11.1 µM)	> 12.5	CCCN1C(=O)C(C)(C)COc2cc(NS(=O)(=O)Cc3ccc(C)cc3)ccc21	60	0	> 12.5	> 12.5	100
> 14.4	4.62 (≈ 9.6 µM)	> 14.4	CC(C)CN1C(=O)C(C)(C)COc2cc(NS(=O)(=O)c3ccccc3Br)ccc21	0	0	4.3 (≈ 8.93 µM)	> 14.4	100
> 11.4	> 11.4	> 11.4	CN1C(=O)C(C)(C)COc2ccc(NS(=O)(=O)c3ccccc3F)cc21	0	0	> 11.4	> 11.4	100

Source: ChEMBL document CHEMBL2093137, “WHO-TDR NTD Screening”
